# A selection: hits, their analogues and other compounds. The true share with any hit is near 2.1%.
# MsrA act = activates bovine MsrA enzyme | purified bovine MsrA, absorbance read-out | activation, % at 10.6 µM | hit rate 0.3% among 360,000 | AID 602163; in the data active means activation above about 7.5%;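 further: 0% = vehicle and 100% = reference activator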
# PKA-R2B activ = activates the human PKA-R2B holoenzyme complex. PKA-R2B holoenzyme dissociation, Cy5-IP20 fluorescence polarization; R2B truncated from residue 108, S112A mutant; 0% DMSO only, 100% 113 µM cGMP. hit rate 0.079% among 340,000. P22694+P31323. activation, % at 11.4 µM;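 active means activation above a cutoff set at the mean over all compounds plus 3 SD, cut at about 18% in these data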;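 further: higher means more holoenzyme dissociation and a rise in polarization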
# Target sequence (P31323 whole entry, looked up, other chains not shown, the tested form may be a part): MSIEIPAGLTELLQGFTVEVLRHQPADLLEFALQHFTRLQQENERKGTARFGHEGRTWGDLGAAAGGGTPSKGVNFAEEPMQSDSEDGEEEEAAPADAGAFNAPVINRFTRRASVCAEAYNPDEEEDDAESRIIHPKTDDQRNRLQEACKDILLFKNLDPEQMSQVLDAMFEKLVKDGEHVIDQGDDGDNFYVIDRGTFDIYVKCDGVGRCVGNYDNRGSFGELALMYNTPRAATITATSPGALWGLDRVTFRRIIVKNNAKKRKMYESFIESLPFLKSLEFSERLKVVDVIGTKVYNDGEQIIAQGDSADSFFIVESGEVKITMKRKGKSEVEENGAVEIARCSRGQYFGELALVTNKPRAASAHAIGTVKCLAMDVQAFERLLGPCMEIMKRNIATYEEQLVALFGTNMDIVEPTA
# VIM-2 inhibitor = inhibitors of Pseudomonas aeruginosa VIM-2 metallo-beta-lactamase; purified VIM-2, nitrocefin hydrolysis, epi-absorbance fluorescence; hit rate 0.89% among 290,000; inhibition, % at 5.6 µM;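 active means inhibition above the mean of all tested compounds plus 3 SD, cutoff set per screening run, cut at about 7.5% in these data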;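 further: red hydrolysis product quenches plate fluorescence so inhibitors raise well fluorescence; 0% = enzyme with DMSO and 100% = DMSO without enzyme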
# MsrA inh = inhibits bovine methionine sulfoxide reductase A. inhibition, % at 15.5 µM. AID 651718. hit rate 0.75% among 360,000. purified bovine MsrA, absorbance read-out; in the data active means inhibition above about 4.5%;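 further: 0% = vehicle wells with enzyme and 100% = reference inhibitor wells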
# IMP-1 inh = inhibitors of Pseudomonas aeruginosa IMP-1 metallo-beta-lactamase; AID 1556; inhibition, % at 5.6 µM; purified IMP-1, nitrocefin hydrolysis, epi-absorbance fluorescence; hit rate 0.45% among 290,000;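 active means inhibition above the mean plus 3 SD of all compounds in the same screening run, cut at about 4.5% in these data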;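 further: 0% = IMP-1 with DMSO and 100% = DMSO wells lacking enzyme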
#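 System: Purified recombinant IMP-1 metallo-beta-lactamase enzyme | Measured by: Fluorescence quenching readout, ex 480/em 530 nm | Replication: Singlicate | Incubation: 15 min preincubation plus 25 min reaction at 25 °C | Evaluation: Percent inhibition from optical density relative to buffer-blank wells | Benchmarks: DMSO with and without IMP-1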
# PKA-R1A activ = activators of PKA-R1A complex; P00514+P68181; PKA-R1A dissociation, Cy5-IP20 fluorescence polarization; scaled: DMSO 0%, 113 µM cGMP 100%; activation, % at 11.4 µM; hit rate 0.083% among 340,000; AID 504707;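 active means percent activation above the mean of all tested compounds plus 3 SD, cut at about 19% in these data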;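 further: higher means more PKAc released from R1A so a rise in polarization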
# R2B FP artifact = FP assay interference, PKA-R2B counter-screen. activation, % at 11.4 µM. FP artifact counterscreen, fluorescence polarization. hit rate 6% among 270. shares compounds with PKA-R2B activ. AID 504796; in the data active means activation above about 20%;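 further: Cy5 labelled IP20 peptide probe with compound but no PKA protein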
# PKA-R2B act conf = confirmation of human PKA-R2B complex activators; AID 504797; fluorescence polarization, activation; hit rate 9% among 270; activation, % at 11.4 µM; shares compounds with PKA-R2B activ; in the data active means activation above about 19%
# Target sequence (P31323 whole entry, looked up): as the sequence (P31323 whole entry, looked up, other chains not shown, the tested form may be a part) above
# * = called active by the depositor; i = inactive; x = no result given; + = active, no number; ! = not confirmed by another sample.
SMILES,MsrA act,PKA-R2B activ,VIM-2 inhibitor,MsrA inh,IMP-1 inh,PKA-R1A activ,R2B FP artifact,PKA-R2B act conf
CSc1ccc(/C=N/NC(=O)c2cccs2)cc1,-4,x,-1,3,0,x,x,x
O=C(CSC1=NCCS1)N1CCCC1,2,22*,-1,-1,-2,-1,2,-2
Cc1[nH]nc(SCC(=O)Nc2cccc(O)c2)c1[N+](=O)[O-],-2,19*,-2,1,-3,-9,2,5
COc1ccc(C2=Nn3c(nnc3-c3cccnc3)SC2)cc1OC,-3,8,x,0,x,0,x,x
Cc1cc(C)cc(N2CC(O)=C(c3nc4ccccc4c(=O)[nH]3)C2=N)c1,-1,-4,1,-1,-1,-7,x,x
O=S(=O)(O)c1cccc2c(N=Nc3ccc(O)c4ncccc34)cccc12,1,21*,1,x,-7,0,-2,12
CN(C)S(=O)(=O)c1ccc(C(=O)NNC(=O)C23CC4CC(CC(C4)C2)C3)cc1,-3,5,x,0,x,-4,x,x
CN(CCOc1ccccc1)CC(=O)Nc1ccc(Cl)cc1[N+](=O)[O-],1,21*,-3,1,-3,-2,-2,-3
Cc1ccccc1N1CCN(S(=O)(=O)C[C@]23CCC(CC2NC(=O)[C@@H](N)CCS(C)(=O)=O)C3(C)C)CC1 (stereo partly specified),-4,19*,x,-2,x,10,2,-2
C=CCCC1CN(Cc2ccc(OC)cc2)S(=O)(=O)c2c(F)cccc2O1 (stereo unspecified),x,x,x,-1,x,x,x,x
C[C@@]12CCC=C[C@H]1[C@H](c1ccccc1Br)N(Cc1ccccc1)C2=O,-2,11,x,0,x,2,-3,-3
O=C(O)C1(C(=O)O)CCC1,-12,+,x,-1,x,i,i,i
O=C(O)c1sccc1SCc1ccc(Cl)cc1Cl,-2,23*,5,0,-2,10,2,15
Cc1ccccc1-c1nc(Cc2ccc(Cl)cc2)no1,-2,19*,-4,1,-2,-2,-2,-1
CCC(=O)Nc1sc2c(c1C(N)=O)CCC2,-1,22*,0,1,-4,4,1,0
CCN(CC)c1ccc(NC(=O)Cn2c(C(C)NC(=O)c3ccccc3)nc3ccccc32)cc1 (stereo unspecified),-5,19*,-2,0,-2,1,-3,-3
Cc1ccc(S(=O)(=O)c2nnn3c2nc(N2CCN(c4ccccn4)CC2)c2ccccc23)cc1C,-4,-4,0,-1,-4,-7,x,x
O=C(COc1cccc(-n2cnnn2)c1)Nc1ccc([N+](=O)[O-])cc1,-5,20*,-1,0,-1,3,2,3
CNC(=O)COC(=O)CCC(=O)c1cccs1,-7,-3,-2,1,-1,1,x,x
CCN(CC)c1ccc(-n2c(C)c(C(C)=O)c(C(C)=O)c2C)cc1,1,19*,0,0,-1,-10,0,2
CCCS(=O)(=O)NC(=O)C1(C)CCN(C(=O)c2cc(OC)c(OC)c(OC)c2)C1 (stereo unspecified),0,x,x,0,x,x,x,x
Cc1ccc(-c2csc3nc(CSc4nnc(-c5ccc(Cl)cc5)n4C)[nH]c(=O)c23)cc1,-5,-4,1,-1,-4,11,x,x
CN(C)c1ccc(/C=N/NC(=O)c2ccc(Cl)cc2)cc1,-8,-1,-12,3,-3,-7,x,x
CC1=[N+](C)c2ccc3ccccc3c2C1(C)C,-4,19*,-2,-1,-4,14,7,12
N#CC1=C(N)OC2=C(CC/C2=C\c2ccccc2Cl)C1c1ccccc1Cl (stereo unspecified),-3,1,-1,-1,-1,-7,x,x
SMILES,MsrA act,PKA-R2B activ,VIM-2 inhibitor,MsrA inh,IMP-1 inh,PKA-R1A activ,R2B FP artifact,PKA-R2B act conf
COc1cccc(C(O)c2ncc(-c3cccc4ccccc34)[nH]2)c1 (stereo unspecified),2,x,x,0,x,x,x,x
Cc1ccccc1-c1nnc(SCC(=O)NC2CCS(=O)(=O)C2)n1C (stereo unspecified),-5,19*,x,0,x,9,6,2
Cc1ccc(N=Cc2c(O)[nH]c3ccccc23)c([N+](=O)[O-])c1,-4,19*,-2,0,-3,3,3,1
CC(C)OC(=O)CSc1nnc(-c2ccc(C(C)(C)C)cc2)n1N,0,19*,-4,0,-7,0,-1,3
CCN1C/C(=C/c2cccc([N+](=O)[O-])c2)C(=O)/C(=C/c2cccc([N+](=O)[O-])c2)C1,-9,19*,0,0,-3,-4,2,2
C[C@H]1[C@H](c2ccccc2)Oc2cccc(NCCc3ccccc3)c2S(=O)(=O)N1Cc1cccc(Cl)c1,x,x,x,0,x,x,x,x
Cc1ccccc1-n1c(SCC(=O)N/N=C/C=C/c2ccccc2[N+](=O)[O-])nc2ccccc2c1=O,-5,21*,-3,2,-3,-5,-1,-5
COc1ccc(NC(=O)CCS(=O)(=O)c2ccc(OC)cc2)cc1,-3,3,-2,0,-1,-2,x,x
O=c1cc(-c2ccc(O)cc2)oc2ccccc12,-4,-5,1,3,-2,-9,x,x
COC(=O)c1ccc(Nc2cc(C)nc3nc(C)nn23)cc1,-4,-8,7,2,2,1,x,x
Cc1ccc(C(=O)NCC(=O)N2CCN(c3ccccc3)CC2)cc1,-3,21*,0,1,0,16,-3,-3
Cc1cc(N2CCN(C(=O)OC(C)(C)C)C[C@H]2C)ccc1N1CC[C@@H](O)C1,x,x,x,0,x,x,x,x
COc1ccc(/C=N/Nc2nonc2N)cc1OC,-2,-8,0,4,-1,0,x,x
COC(=O)[C@]12C[C@H](CC(=O)N3CCOCC3)C(=O)N(Cc3ccc4c(c3)OCO4)C1=C[C@H](C(C)(C)C)O[C@@H]2C,x,x,x,-1,x,x,x,x
Oc1ccccc1/C=N/Nc1ncc(Br)cn1,-3,26*,-3,4,-3,-4,3,2
CCN1CCN(c2nnc(-c3ccccc3)c3ccccc23)CC1,-3,-6,0,0,-2,-12,x,x
Cc1cccc(/C=N/NC(=O)c2cc(Br)ccc2OCc2ccccc2)n1,-2,19*,-4,2,-4,1,8,2
Cc1ccc(-c2ccc(/C=N/NC(N)=S)o2)cc1,-4,2,-5,3,-4,-12,x,x

# Screens deposited in PubChem by The Scripps Research Institute Molecular Screening Center.
